Test results: ChEMBL document CHEMBL2203197, “Design and synthesis of 2-aminothiazole based antimicrobials targeting MRSA” (2012)
Values after ≈ are worked out from the molar mass of the structure shown.

Key:
Type in all cases: functional
Staphylococcus aureus [1] = assay: Antibacterial activity against methicillin-resistant Staphylococcus aureus RN8175 after 24 hrs by CLSI broth microdilution method; settings: RN8175, 24 h
Outline: (§1)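 Broth microdilution per CLSI in cation-adjusted Mueller–Hinton broth. Plates were incubated 24 h at 37 °C. MIC was taken as the lowest concentration that inhibited growth, judged by turbidity.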

Staphylococcus aureus [2] = assay: Antibacterial activity against methicillin-resistant Staphylococcus aureus USA-300 after 24 hrs by CLSI broth microdilution method; settings: USA-300, 24 h; outline: as §1
Escherichia coli = assay: Antibacterial activity against Escherichia coli C600 N/puc19 after 24 hrs by CLSI broth microdilution method; settings: C600 N/puc19, 24 h
Outline: (§2)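 Broth microdilution per CLSI in cation-adjusted Mueller–Hinton broth. MIC was taken as the lowest concentration inhibiting visible growth (turbidity).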

Staphylococcus aureus [3] = assay: Antibacterial activity against methicillin-resistant Staphylococcus aureus UAMS-1 after 24 hrs by CLSI broth microdilution method; settings: UAMS-1, 24 h; outline: as §1
Acinetobacter baumannii = assay: Antibacterial activity against Acinetobacter baumannii UNMC 8872 after 24 hrs by CLSI broth microdilution method; settings: UNMC 8872, 24 h; outline: as §2

SMILES	MIC (Staphylococcus aureus [1]) [µg/mL]	MIC (Staphylococcus aureus [2]) [µg/mL]	MIC (Escherichia coli) [µg/mL]	MIC (Staphylococcus aureus [3]) [µg/mL]	MIC (Acinetobacter baumannii) [µg/mL]
Nc1nc(-c2ccccc2-c2cccc(OC(F)(F)F)c2)cs1	16 (≈ 47.6 µM)	16 (≈ 47.6 µM)	> 256	–	–
O=S(=O)(Nc1nc2c(s1)CCCC2)c1cccc(C(F)(F)F)c1	> 256	> 256	> 256	> 256	–
CCOC(=O)c1cccc(-c2ccc3sc(N)nc3c2)c1	> 256	> 256	> 256	> 256	–
Nc1nc(-c2ccc(N3CCOCC3)cc2)cs1	256 (≈ 980 µM)	> 256	> 256	128 (≈ 490 µM)	–
CCOC(=O)c1cccc(-c2ccccc2-c2csc(N)n2)c1	32 (≈ 98.6 µM)	256 (≈ 789 µM)	> 256	–	> 256
CCOC(=O)COc1ccc(-c2cccc(-c3csc(N)n3)c2)cc1	256 (≈ 722 µM)	> 256	> 256	–	–
Nc1nc(-c2ccc(OC(F)(F)F)cc2)cs1	64 (≈ 246 µM)	64 (≈ 246 µM)	> 256	–	–
COc1ccc(-c2csc(N)n2)cc1	> 256	> 256	> 256	–	–
Fc1cccc(Nc2nc(-c3ccc(N4CCOCC4)cc3)cs2)c1	> 256	> 256	> 256	256 (≈ 720 µM)	–
CO/N=C(\C(=O)N[C@@H]1C(=O)N2C(C(=O)O)=C(CSc3nc(=O)c(O)nn3C)CS[C@H]12)c1csc(N)n1 [CEFTRIAXONE]	16 (≈ 28.9 µM)	128 (≈ 231 µM)	2 (≈ 3.61 µM)	8 (≈ 14.4 µM)	8 (≈ 14.4 µM)
COC(=O)c1ccccc1-c1cccc(-c2csc(N)n2)c1	> 256	> 256	> 256	> 256	–
Nc1nc(-c2ccc(-c3cccc(OC(F)(F)F)c3)cc2)cs1	2 (≈ 5.95 µM)	> 256	> 256	–	–
Nc1nc(-c2cc3ccccc3o2)cs1	> 256	> 256	> 256	256 (≈ 1180 µM)	–
Nc1nc(-c2cccc(-c3ccc(C(=O)O)cc3)c2)cs1	> 256	> 256	> 256	–	> 256
Nc1nc(-c2cccc(-c3cccc(OC(F)(F)F)c3)c2)cs1	4 (≈ 11.9 µM)	8 (≈ 23.8 µM)	> 256	–	–
Nc1nc2ccc(-c3cccc(OC(F)(F)F)c3)cc2s1	8 (≈ 25.8 µM)	16 (≈ 51.6 µM)	> 256	–	–

SMILES	MIC (Staphylococcus aureus [1]) [µg/mL]	MIC (Staphylococcus aureus [2]) [µg/mL]	MIC (Escherichia coli) [µg/mL]	MIC (Staphylococcus aureus [3]) [µg/mL]	MIC (Acinetobacter baumannii) [µg/mL]
COC(=O)c1ccc(-c2csc(N)n2)cc1	128 (≈ 546 µM)	> 256	> 256	–	–
O=S(=O)(Nc1nc(-c2ccccc2F)cs1)c1ccccc1	32 (≈ 95.7 µM)	128 (≈ 383 µM)	> 256	–	–
Fc1cccc(Nc2nc(-c3cccc(Br)c3)cs2)c1	4 (≈ 11.5 µM)	4 (≈ 11.5 µM)	> 256	2 (≈ 5.73 µM)	–
O=S(=O)(Nc1nc(-c2ccccc2Br)cs1)c1ccccc1	32 (≈ 81 µM)	128 (≈ 324 µM)	> 256	–	–
Fc1cccc(Nc2nc(-c3ccc(N4CCCC4)cc3)cs2)c1	> 256	> 256	> 256	2 (≈ 5.89 µM)	–
Nc1nc(-c2cccc(-c3cccc(C(=O)O)c3)c2)cs1	> 256	> 256	> 256	–	> 256
CCOC(=O)COc1cccc(-c2cccc(-c3csc(N)n3)c2)c1	> 256	> 256	> 256	–	–
Nc1nc(-c2ccc(N3CCCC3)cc2)cs1	> 256	> 256	> 256	256 (≈ 1040 µM)	–
Nc1nc(-c2ccc3ccccc3c2)cs1	> 256	> 256	> 256	256 (≈ 1130 µM)	–
O=S(=O)(Nc1nc(-c2ccc(Br)cc2)cs1)c1ccccc1	16 (≈ 40.5 µM)	64 (≈ 162 µM)	> 256	–	> 256
O=S(=O)(Nc1nc(C23CC4CC(CC(C4)C2)C3)cs1)c1cccc(C(F)(F)F)c1	> 256	> 256	> 256	128 (≈ 289 µM)	–
Nc1nc2cc(-c3cccc(OC(F)(F)F)c3)ccc2s1	8 (≈ 25.8 µM)	8 (≈ 25.8 µM)	> 256	–	–
CCOC(=O)CCc1ccc(-c2cccc(-c3csc(N)n3)c2)cc1	256 (≈ 726 µM)	> 256	> 256	–	–
CCOC(=O)c1cccc(-c2cccc(-c3csc(N)n3)c2)c1	> 256	> 256	> 256	–	> 256
CC(=O)OCC1=C(C(=O)O)N2C(=O)[C@@H](NC(=O)c3cccc(-c4csc(N)n4)c3)C2SC1 (stereo not given in full)	16 (≈ 33.7 µM)	256 (≈ 539 µM)	> 256	256 (≈ 539 µM)	–
COC(=O)c1cccc(-c2csc(N)n2)c1	> 256	> 256	> 256	–	–
